Hits are enriched below; roughly 3.5% of the tested compounds scored in any of these assays.
MrgX1 ag: agonists of human MrgX1 receptor, primary screen, HEK293 cells, Fluo-4 calcium flux. Mas-related G-protein coupled receptor member X1 (Homo sapiens), Q96LB2. Fluo-4 calcium fluorescence, agonist mode; stronger effect = higher value. 0.44% of 310,000 active. AID 588627, 2011. B-score at 10 µM;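 active means calcium response B-score plate-corrected fluorescence ratio at least 3 library SD, with starting fluorescence B-score inside 5 SD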
Target sequence (Q96LB2 whole entry, looked up): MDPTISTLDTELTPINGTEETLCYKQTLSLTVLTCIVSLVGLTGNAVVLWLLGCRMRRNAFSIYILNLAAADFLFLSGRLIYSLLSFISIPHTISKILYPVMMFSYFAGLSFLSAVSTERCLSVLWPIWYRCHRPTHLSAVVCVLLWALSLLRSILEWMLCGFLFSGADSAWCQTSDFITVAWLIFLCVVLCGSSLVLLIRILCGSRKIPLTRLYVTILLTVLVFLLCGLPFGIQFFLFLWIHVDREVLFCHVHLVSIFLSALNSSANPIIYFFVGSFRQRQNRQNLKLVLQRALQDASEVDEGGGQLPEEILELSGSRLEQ
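Assay system: MrgX1-expressing HEK293 cells / Amount: fifteen thousand cells per well / Doses: test compound in the initial addition of three / Timing: cells plated overnight, dye loaded 0.5 h 37 °C, 0.5 h room temperature / Technique: kinetic calcium dye fluorescence, Fluo-4 NW / Control set: positive and negative controls per plate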
RGS4 act: RGS4 potentiators or activators, primary screen, cell-based, HEK293 M3R inducible RGS4, calcium flux; B-score at 10 µM; 0.92% of 310,000 active; AID 463111, 2010; carbachol calcium flux Fluo4; stronger effect = lower value;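 active means B-score of the integrated calcium signal more than 4 SD below the library mean, with starting fluorescence not abnormally high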;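 further: negative B-score means reduced calcium response which marks RGS4 activation or potentiation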
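Assay system: Inducible-RGS4 HEK293 cells carrying M3 receptor | Schedule: Compound preincubation 20 min at room temperature before agonist | Signal: Kinetic calcium fluorescence imaging with Fluo4-AM dye, 2 µM | Read-out basis: B score from integrated fluorescence ratio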
MrgX1 antagonist: antagonists of human MrgX1 receptor, primary screen, HEK293 cells, Fluo-4 calcium flux; B-score at 10 µM; BAM8-22 antagonism; stronger effect = lower value; Mas-related G-protein coupled receptor member X1 (Homo sapiens), Q96LB2; 1.3% of 310,000 active;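 active means calcium-response B-score plate-corrected more than 3 library SD below zero, starting fluorescence within 5 deviations, no agonist response on first addition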;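 further: peak minus trough fluorescence over baseline after final BAM8-22 challenge near maximal dose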
RGS4 block: RGS4 inhibitors, primary screen, cell-based, HEK293 M3R inducible RGS4, calcium flux | Fluo-4 calcium flux; stronger effect = higher value; triggered by carbachol at its EC20 | 0.45% of 310,000 active | AID 463165, 2010 | B-score at 10 µM;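 active means B-score, a plate-corrected calcium signal, over three deviations above library mean, with baseline fluorescence within five deviations of library mean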;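 further: RGS4 expression induced by doxycycline in cells with stable M3 receptor; B-score is computed from the integrated fluorescence ratio over baseline after carbachol; higher B-score means a larger calcium signal and so more RGS4 inhibition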
Target sequence (P49798 whole entry, looked up): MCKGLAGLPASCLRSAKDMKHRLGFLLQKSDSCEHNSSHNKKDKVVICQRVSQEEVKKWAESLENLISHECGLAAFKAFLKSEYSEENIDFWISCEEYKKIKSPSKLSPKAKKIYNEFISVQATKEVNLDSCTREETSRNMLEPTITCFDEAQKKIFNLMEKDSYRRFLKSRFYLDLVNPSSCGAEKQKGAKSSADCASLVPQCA
MrgX1 PAM: positive allosteric modulators of MrgX1, primary screen, HEK293 cells, Fluo-4 calcium flux; FDSS; stronger effect = higher value; Mas-related G-protein coupled receptor member X1 (Homo sapiens), Q96LB2; 0.63% of 310,000 active; B-score at 10 µM;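 active means plate-corrected calcium response at least 3 library SD above typical, normal starting fluorescence, not activating the receptor alone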;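 further: compound read alongside a low EC10 to EC30 dose of BAM8-22 agonist; peak minus trough fluorescence over baseline measured at the second addition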
RGS4 activ val: reduced carbachol calcium response, RGS4-induced M3R cells, confirmation, RGS4 activator project, cell-based, HEK293 M3R/RGS4 inducible, calcium flux, duplicate; shares compounds with RGS4 act; carbachol calcium flux Fluo4; inhibition, % at 10 µM; 89% of 1,100 active; AID 602282, 2012;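 active means inhibition above 3 SD of the buffer control wells, cut at about 41% in these data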;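 further: signal is the integrated peak-minus-minimum Fluo4 fluorescence over baseline ratio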
M3R Ca counter: activity in cells without induced RGS4 expression | inhibition, % at 10 µM | HEK293 M3R non-induced RGS4, Fluo4 calcium flux; after carbachol challenge at its EC90 | shares compounds with RGS4 act | 82% of 1,100 active;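 active means inhibition exceeding 3 SD of buffer-only control wells, cut at about 26% in these data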;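 further: percent drop in integrated peak-minus-baseline over baseline Fluo4 ratio after carbachol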
* marks the source's active call; other numbers are inactive results; i = inactive; nt = not tested or not shown.

SMILES | MrgX1 ag | RGS4 act | MrgX1 antagonist | RGS4 block | MrgX1 PAM | RGS4 activ val | M3R Ca counter
CC(C)(C)c1ccc(C(=O)NNC(=S)NCc2ccco2)cc1 | i | i | i | i | i | nt | nt
Cc1cc(NC(=O)NCC(F)(F)F)no1 | i | i | i | i | i | nt | nt
O=C(c1ccc2c(Cl)c3c(nc2c1)CCCC3)N1CCN(c2ccc(F)cc2)CC1 | i | -9.2* | i | i | i | 92* | 86*
N#CCC(=O)N/N=C/c1c(-c2ccccc2)n(-c2ccccc2)c2ccccc12 | i | -12* | i | i | i | 86* | 50*
O=C(O)c1ccc2nc3c(nc2c1)-c1ccccc1C3=O | i | -11* | i | i | i | 0 | 0
N#Cc1ccc(C(=O)OCC(=O)N2CCOCC2)cc1 | i | i | i | i | i | nt | nt
COc1ccc(CCNC(=O)Cn2cnc3scc(-c4ccccc4)c3c2=O)cc1OC | i | i | i | i | i | nt | nt
CCc1ccc2c(c1)Sc1ccccc1CC2N1CCN(C)CC1 (configuration not stated) | i | -8.9* | i | i | i | 92* | 90*
CCCCCn1c(=O)c2ccccc2n2c(=S)[nH]nc12 | i | i | i | i | i | nt | nt
Nn1c(SCC(=O)Nc2ccc(OC(F)F)cc2)nnc1-c1ccco1 | i | i | i | i | i | nt | nt
CCN(CC)CCNC(=O)c1ccc(NC(=O)c2cccc(S(=O)(=O)Nc3ccc(C)cc3)c2)cc1 | i | -12* | i | i | i | 92* | 69*
Cc1cc2occ(CC(=O)OCC(=O)Nc3sc4c(c3C#N)CCC(C)C4)c2cc1C (configuration not stated) | i | i | i | i | i | nt | nt
COc1ccc(C(=O)NCCS(=O)(=O)NC(C)c2ccccc2)cc1 (configuration not stated) | i | i | i | i | i | nt | nt
N=c1c2c(-c3ccccc3)c(-c3ccccc3)oc2ncn1CCN1CCOCC1 | i | -9* | i | i | i | 58* | 84*
CCOC(=O)C(=CNc1cc(Cl)c(-c2ccco2)c(Cl)c1)C(=O)OCC | i | -7.8* | i | i | i | 82* | 84*
CN1/C(=C\C(=O)Nc2ccc(F)cc2)C(C)(C)c2ccccc21 | i | -8.8* | i | i | i | 50* | 26*
CCOc1cc(/C=C2/C(=N)N3OC(C)=CC3=NC2=O)ccc1OC(=O)c1ccco1 | i | i | i | i | i | nt | nt
CCOc1ccc(NC(=O)COC(=O)COc2cccc3c2OC(C)(C)C3)cc1 | i | i | i | i | i | nt | nt
COC(=O)C[N+](C)(C)C/C=C\c1ccccc1 | i | i | i | i | i | nt | nt
COc1ccc(/C=C2\Oc3cc(OCC(=O)N4CC(O)C[C@H]4C(=O)O)ccc3C2=O)cc1OC (some centres not stated) | i | i | i | i | i | nt | nt
CN(C)CC#CCOC(c1ccccc1)c1ccccc1 | i | -8.9* | i | i | i | 92* | 72*
COc1c(C(=O)Nc2ccc(Cc3ccncc3)cc2)ccc2ccccc12 | i | -13* | i | i | i | 92* | 86*
O=C(c1ccc2c(=O)n3c(nc2c1)CCCCC3)N1CCN(c2ccc([N+](=O)[O-])cc2)CC1 | i | i | i | i | i | nt | nt
COc1ccc(-c2csc3ncnc(N4CCN(c5ccccc5O)CC4)c23)cc1 | i | -9.3* | i | i | i | 0 | 0
O=S(=O)(Nc1ccc(Cl)cc1)c1ccc(N2CCOCC2)c(NC(=S)NC2CC2)c1 | i | -12* | i | i | i | 0 | 0
SMILES | MrgX1 ag | RGS4 act | MrgX1 antagonist | RGS4 block | MrgX1 PAM | RGS4 activ val | M3R Ca counter
COc1ccccc1C1c2ccc3ccccc3c2Oc2ncn(CCN(C)C)c(=N)c21 (configuration not stated) | i | -8.3* | i | i | i | 86* | 67*
COC(=O)c1cc(S(=O)(=O)N2CCCCC2)c[nH]1 | i | i | i | i | i | nt | nt
O=C(Nc1ccccc1)Nc1ccccc1NS(=O)(=O)c1cccs1 | i | i | i | i | i | nt | nt
COc1ccc(NC(=O)CN(C)C(=O)c2cc(-c3ccccc3)nc3ccccc23)cc1 | i | -8.4* | i | i | i | 48* | 0
Cc1ccc2[nH]c(=O)c(CN(Cc3cccs3)Cc3nnnn3CC3CCCO3)cc2c1 (configuration not stated) | i | i | i | i | i | nt | nt
CCSc1nnc2c(n1)[nH]c1c(C)cccc12 | i | i | i | i | i | nt | nt
CCCCCCCNC(=O)C1(CC2CC(c3ccc(Cl)cc3)=NO2)CCNCC1 (configuration not stated) | i | i | i | i | i | nt | nt
S=c1[nH]nc(-c2ccc(Cl)cc2Cl)n1Cc1ccccc1 | i | -7.8* | i | i | i | 91* | 58*
O=C(CCc1ccccc1)N=C1SC2CS(=O)(=O)CC2N1c1ccccc1F (configuration not stated) | i | i | i | i | i | nt | nt
CC(=O)c1sc(NC(=O)CCS(=O)(=O)c2ccc(C)cc2)nc1C | i | i | i | i | i | nt | nt
CC(C)N(CC#CC(O)(c1ccccc1)c1ccccc1)CCO | i | -8.6* | i | i | i | 91* | 52*
c1ccc(-c2cc(-c3nc4ccccc4[nH]3)c3ccccc3n2)cc1 | i | -9.6* | i | i | i | 94* | 77*
C=C(C(=O)Nc1ccccc1)c1ccc(C)cc1 | i | i | i | i | i | nt | nt
CC(=O)Nc1ccc(OCCCNC(=O)c2c(-c3ccccc3)noc2C)cc1 | i | -8.6* | i | i | i | 0 | 0
CCn1c(C)c(C)c2cc(C(=O)Nc3cccc(Cl)c3)ccc21 | i | -7.7* | i | i | i | 61* | 0

Screens as filed in PubChem BioAssay.
